Measured values as given in ChEMBL document CHEMBL1817572, “New, potent, selective, and short-acting peptidic V1a receptor agonists” (J Med Chem, 2011).
Numbered stars: 1 amine (or outer) side, 2 acyl side, 3 side chain; on linkers, the order of the positions; unused ones are H or OH. Bridge positions count the residues as written; N and C are the ends. Square brackets hold non-standard residues; d marks the D form. Peptide text beside a SMILES is read from it. X5 = CC(C)CCNCCC[C@H](N[*:1])C(=O)[*:2]; Ala(2-furyl) = N[C@@H](Cc1ccco1)C(=O)O; X4 = CONC(=O)CC[C@H](N[*:1])C(=O)[*:2]; Ala(cPent) = N[C@@H](CC1CCCC1)C(=O)O; Orn(iPr) = CC(C)NCCC[C@H](N)C(=O)O; Dab(iPr) = CC(C)NCC[C@H](N)C(=O)O; 3Pal = N[C@@H](Cc1cccnc1)C(=O)O; 2Thi = N[C@@H](Cc1cccs1)C(=O)O; 3Thi = N[C@@H](Cc1ccsc1)C(=O)O; Aad = N[C@@H](CCCC(=O)O)C(=O)O; Orn = NCCC[C@H](N)C(=O)O; Dab = NCC[C@H](N)C(=O)O; Ac4c = NC1(C(=O)O)CCC1

Key:
[1] = target: Vasopressin V1a/V2 (Homo sapiens) (UniProt P30518+P37288); test: Selectivity ratio of EC50 for human vasopressin V2 receptor to EC50 for human vasopressin V1a receptor
Sequence of Vasopressin V1a/V2 (Homo sapiens) (P30518 whole entry, looked up): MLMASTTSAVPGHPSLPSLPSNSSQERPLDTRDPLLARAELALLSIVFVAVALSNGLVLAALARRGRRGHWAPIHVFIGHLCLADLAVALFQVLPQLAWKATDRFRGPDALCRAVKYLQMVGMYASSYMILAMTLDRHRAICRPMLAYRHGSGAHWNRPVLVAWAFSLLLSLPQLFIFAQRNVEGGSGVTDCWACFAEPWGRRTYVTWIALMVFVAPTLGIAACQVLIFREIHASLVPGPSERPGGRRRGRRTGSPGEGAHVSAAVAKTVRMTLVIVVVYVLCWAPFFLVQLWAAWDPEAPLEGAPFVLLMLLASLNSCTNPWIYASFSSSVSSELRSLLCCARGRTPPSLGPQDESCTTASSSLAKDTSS
Sequence of Vasopressin V1a/V2 (Homo sapiens) (P37288 whole entry, looked up): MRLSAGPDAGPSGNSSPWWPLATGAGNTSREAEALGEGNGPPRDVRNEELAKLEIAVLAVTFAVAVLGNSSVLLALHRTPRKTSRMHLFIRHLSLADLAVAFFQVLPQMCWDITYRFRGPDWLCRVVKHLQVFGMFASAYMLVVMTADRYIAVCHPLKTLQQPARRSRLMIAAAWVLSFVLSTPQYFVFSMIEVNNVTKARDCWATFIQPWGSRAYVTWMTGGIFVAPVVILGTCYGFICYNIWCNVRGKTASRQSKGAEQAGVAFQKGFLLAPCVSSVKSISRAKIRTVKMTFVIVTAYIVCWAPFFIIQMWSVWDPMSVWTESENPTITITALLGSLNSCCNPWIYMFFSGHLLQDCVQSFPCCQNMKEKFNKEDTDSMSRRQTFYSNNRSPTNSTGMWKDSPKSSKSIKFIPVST

[2] = target: T1, Oxytocin receptor (Homo sapiens, UniProt P30559); test: Agonist activity at human OT receptor expressed in CHO-K1 cells by luciferase reporter gene assay; assay type: functional, cell-based
T1 sequence (P30559 whole entry): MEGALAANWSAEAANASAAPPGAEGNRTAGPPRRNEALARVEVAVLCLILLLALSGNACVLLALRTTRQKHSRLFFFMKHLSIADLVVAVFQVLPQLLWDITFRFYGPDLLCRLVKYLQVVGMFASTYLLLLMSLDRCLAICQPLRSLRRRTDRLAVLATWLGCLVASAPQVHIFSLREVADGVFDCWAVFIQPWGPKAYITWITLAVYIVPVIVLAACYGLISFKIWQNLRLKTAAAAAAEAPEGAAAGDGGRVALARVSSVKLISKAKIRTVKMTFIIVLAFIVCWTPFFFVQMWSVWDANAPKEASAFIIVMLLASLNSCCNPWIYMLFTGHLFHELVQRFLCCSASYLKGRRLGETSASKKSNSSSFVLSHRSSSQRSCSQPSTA

[3] = target: Vasopressin V2 receptor (Homo sapiens, UniProt P30518); test: Agonist activity at recombinant human vasopressin V2 receptor expressed in HEK293 cells by luciferase reporter gene assay; assay type: functional, cell-based
Sequence of Vasopressin V2 receptor (P30518 whole entry): as the sequence (P30518 whole entry, looked up) above

[4] = target: Vasopressin V1a receptor (Homo sapiens, UniProt P37288); test: Agonist activity at recombinant human vasopressin V1a receptor expressed in HEK293 cells by luciferase reporter gene assay; assay type: functional, cell-based; conditions: read-out: EC50
Sequence of Vasopressin V1a receptor (P37288 whole entry): as the sequence (P37288 whole entry, looked up) above

[5] = species on record: Homo sapiens; test: Selectivity ratio of EC50 for human vasopressin V1b receptor to EC50 for human vasopressin V1a receptor
[6] = species on record: Homo sapiens; test: Selectivity ratio of EC50 for human oxytocin receptor to EC50 for human vasopressin V1a receptor
[7] = target: T2, Vasopressin V1b receptor (Homo sapiens, UniProt P47901); test: Agonist activity at recombinant human vasopressin V1b receptor expressed in Flp-In-293 cells by luciferase reporter gene assay; assay type: functional, cell-based; conditions: read-out: EC50
T2 sequence (P47901 whole entry): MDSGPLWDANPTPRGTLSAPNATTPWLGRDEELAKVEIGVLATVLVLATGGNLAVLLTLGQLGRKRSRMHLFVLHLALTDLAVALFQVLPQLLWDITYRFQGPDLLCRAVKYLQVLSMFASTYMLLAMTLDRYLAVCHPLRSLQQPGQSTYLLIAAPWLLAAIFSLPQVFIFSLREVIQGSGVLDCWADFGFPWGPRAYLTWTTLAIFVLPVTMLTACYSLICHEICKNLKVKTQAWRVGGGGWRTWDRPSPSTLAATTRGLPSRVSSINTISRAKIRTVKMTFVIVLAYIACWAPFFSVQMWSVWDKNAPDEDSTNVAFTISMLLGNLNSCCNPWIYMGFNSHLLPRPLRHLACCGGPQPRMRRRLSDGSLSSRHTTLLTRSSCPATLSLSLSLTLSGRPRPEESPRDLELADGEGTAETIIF
Summary of the method: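 Reporter gene assays in HEK293 cells transiently cotransfected with V1a (human or rat) or human V2 receptor vector plus NFAT-luciferase (V1a) or CRE-luciferase (V2) reporter; V1b in Flp-In-293 stably expressing receptor, OT in CHO-K1 stably expressing receptor, both transiently transfected with NFAT-luciferase. Two days post-transfection, peptides added for 5 h at 37 °C, lysis with luciferin, luminescence read.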

Ratio EC50 [1] | EC50 ([2]; read-out: EC50) | EC50 ([3]; read-out: EC50) | EC50 [4] | Ratio EC50 [5] | Ratio EC50 [6] | EC50 [7] | EC50 ([2]; cho-k1, read-out: EC50) | EC50 ([2]; read-out: pEC50 (converted)) | EC50 ([3]; hek293, read-out: EC50) | EC50 ([3]; read-out: pEC50 (converted)) | Compound
61 | – | 1.1 µM | 18 nM | 53 | > 550 | 960 nM | > 10 µM | > 10 µM | – | – | CC[C@H](C)[C@@H]1NC(=O)[C@H](Cc2ccccc2)NC(=O)[C@@H](N)CSSC[C@@H](C(=O)N2CCC[C@H]2C(=O)N[C@@H](CCNC(C)C)C(=O)NCC(N)=O)NC(=O)[C@H](CC(N)=O)NC(=O)[C@H](CCCC(N)=O)NC1=O (H-CFI[Aad](NH2)NCP[Dab(iPr)]G-NH2; disulfide 1-6)
1500 | – | 1.7 µM | 1.1 nM | 25 | > 9000 | 28 nM | > 10 µM | > 10 µM | – | – | CC[C@H](C)[C@@H]1NC(=O)[C@H](Cc2ccccc2)NC(=O)[C@@H](N)CSSC[C@@H](C(=O)N2CCC[C@H]2C(=O)N[C@@H](CCCN)C(=O)NCC(N)=O)NC(=O)[C@H](CC(N)=O)NC(=O)[C@H](CCC(=O)NOC)NC1=O (H-CFI[X4]NCP[Orn]G-NH2; disulfide 1-6)
> 830 | – | – | 12 nM | 42 | > 830 | 510 nM | > 10 µM | > 10 µM | > 10 µM | > 10 µM | CC[C@H](C)[C@@H]1NC(=O)[C@H](Cc2cccs2)NC(=O)[C@@H](N)CSSC[C@@H](C(=O)N2CCC[C@H]2C(=O)N[C@@H](CCN)C(=O)NCC(N)=O)NC(=O)[C@H](CC(N)=O)NC(=O)[C@H](CC(N)=O)NC1=O (H-C[2Thi]INNCP[Dab]G-NH2; disulfide 1-6)
> 710 | 0.86 µM | – | 14 nM | 18 | 61 | 260 nM | – | – | > 10 µM | > 10 µM | CC[C@H](C)[C@@H]1NC(=O)[C@H](Cc2cccs2)NC(=O)[C@@H](N)CSSC[C@@H](C(=O)N2CCC[C@H]2C(=O)N[C@@H](CCCNC(C)C)C(=O)NCC(N)=O)NC(=O)[C@H](CC(N)=O)NC(=O)[C@H](CC(N)=O)NC1=O (H-C[2Thi]INNCP[Orn(iPr)]G-NH2; disulfide 1-6)
> 660 | – | – | 15 nM | 14 | > 660 | 220 nM | > 10 µM | > 10 µM | > 10 µM | > 10 µM | CC[C@H](C)[C@@H]1NC(=O)[C@H](Cc2cccs2)NC(=O)[C@@H](N)CSSC[C@@H](C(=O)N2CCC[C@H]2C(=O)N[C@@H](CCCN)C(=O)NCC(N)=O)NC(=O)[C@H](CC(N)=O)NC(=O)[C@H](CC(N)=O)NC1=O (H-C[2Thi]INNCP[Orn]G-NH2; disulfide 1-6)
> 330 | – | – | 30 nM | 6.6 | > 330 | 200 nM | > 10 µM | > 10 µM | > 10 µM | > 10 µM | CC[C@H](C)[C@@H]1NC(=O)[C@H](Cc2cccnc2)NC(=O)[C@@H](N)CSSC[C@@H](C(=O)N2CCC[C@H]2C(=O)N[C@@H](CCN)C(=O)NCC(N)=O)NC(=O)[C@H](CC(N)=O)NC(=O)[C@H](CCC(N)=O)NC1=O (H-C[3Pal]IQNCP[Dab]G-NH2; disulfide 1-6)
> 1300 | – | – | 7.4 nM | 51 | > 1300 | 380 nM | > 10 µM | > 10 µM | > 10 µM | > 10 µM | CC[C@H](C)[C@@H]1NC(=O)[C@H](Cc2ccsc2)NC(=O)[C@@H](N)CSSC[C@@H](C(=O)N2CCC[C@H]2C(=O)N[C@@H](CCN)C(=O)NCC(N)=O)NC(=O)[C@H](CC(N)=O)NC(=O)[C@H](CC(N)=O)NC1=O (H-C[3Thi]INNCP[Dab]G-NH2; disulfide 1-6)
> 1300 | – | – | 7.3 nM | 47 | > 1300 | 350 nM | > 10 µM | > 10 µM | > 10 µM | > 10 µM | CC[C@H](C)[C@@H]1NC(=O)[C@H](Cc2ccsc2)NC(=O)[C@@H](N)CSSC[C@@H](C(=O)N2CCC[C@H]2C(=O)N[C@@H](CCCN)C(=O)NCC(N)=O)NC(=O)[C@H](CC(N)=O)NC(=O)[C@H](CC(N)=O)NC1=O (H-C[3Thi]INNCP[Orn]G-NH2; disulfide 1-6)
> 830 | – | – | 12 nM | 10 | > 830 | 120 nM | > 10 µM | > 10 µM | > 10 µM | > 10 µM | CC[C@H](C)[C@@H]1NC(=O)C2(CCC2)NC(=O)[C@@H](N)CSSC[C@@H](C(=O)N2CCC[C@H]2C(=O)N[C@@H](CCN)C(=O)NCC(N)=O)NC(=O)[C@H](CC(N)=O)NC(=O)[C@H](CC(N)=O)NC1=O (H-C[Ac4c]INNCP[Dab]G-NH2; disulfide 1-6)
> 1200 | – | – | 7.9 nM | 13 | > 1200 | 110 nM | > 10 µM | > 10 µM | > 10 µM | > 10 µM | CC[C@H](C)[C@@H]1NC(=O)C2(CCC2)NC(=O)[C@@H](N)CSSC[C@@H](C(=O)N2CCC[C@H]2C(=O)N[C@@H](CCCN)C(=O)NCC(N)=O)NC(=O)[C@H](CC(N)=O)NC(=O)[C@H](CC(N)=O)NC1=O (H-C[Ac4c]INNCP[Orn]G-NH2; disulfide 1-6)
> 660 | 0.97 µM | – | 15 nM | 120 | 64 | 1800 nM | – | – | > 10 µM | > 10 µM | CC[C@H](C)[C@@H]1NC(=O)[C@H](Cc2ccco2)NC(=O)[C@@H](N)CSSC[C@@H](C(=O)N2CCC[C@H]2C(=O)N[C@@H](CCCNC(C)C)C(=O)NCC(N)=O)NC(=O)[C@H](CC(N)=O)NC(=O)[C@H](CC(N)=O)NC1=O (H-C[Ala(2-furyl)]INNCP[Orn(iPr)]G-NH2; disulfide 1-6)
> 1000 | – | – | 10 nM | 53 | > 1000 | 530 nM | > 10 µM | > 10 µM | > 10 µM | > 10 µM | CC[C@H](C)[C@@H]1NC(=O)[C@H](Cc2ccco2)NC(=O)[C@@H](N)CSSC[C@@H](C(=O)N2CCC[C@H]2C(=O)N[C@@H](CCCN)C(=O)NCC(N)=O)NC(=O)[C@H](CC(N)=O)NC(=O)[C@H](CC(N)=O)NC1=O (H-C[Ala(2-furyl)]INNCP[Orn]G-NH2; disulfide 1-6)
150 | 0.105 µM | 0.33 µM | 2.2 nM | 95 | 47 | 210 nM | – | – | – | – | CC[C@H](C)[C@@H]1NC(=O)[C@H](Cc2ccco2)NC(=O)[C@@H](N)CSSC[C@@H](C(=O)N2CCC[C@H]2C(=O)N[C@@H](CCN)C(=O)NCC(N)=O)NC(=O)[C@H](CC(N)=O)NC(=O)[C@H](CCC(N)=O)NC1=O (H-C[Ala(2-furyl)]IQNCP[Dab]G-NH2; disulfide 1-6)
> 900 | – | – | 11 nM | 6.9 | > 900 | 76 nM | > 10 µM | > 10 µM | > 10 µM | > 10 µM | CC[C@H](C)[C@@H]1NC(=O)[C@H](CC2CCCC2)NC(=O)[C@@H](N)CSSC[C@@H](C(=O)N2CCC[C@H]2C(=O)N[C@@H](CCN)C(=O)NCC(N)=O)NC(=O)[C@H](CC(N)=O)NC(=O)[C@H](CC(N)=O)NC1=O (H-C[Ala(cPent)]INNCP[Dab]G-NH2; disulfide 1-6)

Compound | Ratio EC50 [1] | EC50 ([2]; read-out: EC50) | EC50 ([3]; read-out: EC50) | EC50 [4] | Ratio EC50 [5] | Ratio EC50 [6] | EC50 [7] | EC50 ([2]; cho-k1, read-out: EC50) | EC50 ([2]; read-out: pEC50 (converted)) | EC50 ([3]; hek293, read-out: EC50) | EC50 ([3]; read-out: pEC50 (converted))
CC[C@H](C)[C@@H]1NC(=O)[C@H](Cc2ccccc2)NC(=O)[C@@H](N)CSSC[C@@H](C(=O)N2CCC[C@H]2C(=O)N[C@@H](CCCNCCC(C)C)C(=O)NCC(N)=O)NC(=O)[C@H](CC(N)=O)NC(=O)[C@H](CCC(N)=O)NC1=O (H-CFIQNCP[X5]G-NH2; disulfide 1-6) | 230 | 0.044 µM | 0.19 µM | 0.82 nM | 120 | 53 | 100 nM | – | – | – | –
